# Reference: ChEMBL document CHEMBL1148290, “Synthesis of flexible sulfur-containing heteroarotinoids that induce apoptosis and reactive oxygen species with discrimination between malignant and benign cells” (2004)
# Key:
# Assay type in all cases: functional
# OVCAR-3 [1] = assay: Efficacy is growth inhibition activity at 10 uM concentration relative to the maximum activity observed for 4-HPR with OVCAR-3 cell line
# Outline: (§1)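 Cells seeded at 1000 cells/well; next day retinoids added from DMSO stocks (DMSO ≤0.01% final; solvent-only controls) to final 1, 4, 7 and 10 μM, handled under subdued light. After 3 days, living cells quantitated by MTS/PMS reduction read at OD490 in linear range (0.1–0.6); triplicate wells averaged, percent growth inhibition calculated versus solvent controls.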
# OVCAR-3 [2] = assay: Potency of compound was determined from ability to inhibit the growth of ovarian carcinoma OVCAR-3 cell line; outline: as §1
# SK-OV-3 [3] = assay: Potency of compound was determined from ability to inhibit the growth of ovarian carcinoma SK-OV-3 cell line; outline: as §1
# Caov-3 cell line [4] = assay: Efficacy is growth inhibition activity at 10 uM concentration relative to the maximum activity observed for 4-HPR with Caov-3 cell line; outline: as §1
# SK-OV-3 [5] = assay: Efficacy is growth inhibition activity at 10 uM concentration relative to the maximum activity observed for 4-HPR with SK-OV-3 cell line; outline: as §1
# Caov-3 cell line [6] = assay: Potency of compound was determined from ability to inhibit the growth of ovarian carcinoma cell line Caov-3; outline: as §1
Compound,Efficacy (OVCAR-3 [1]) [%],Potency (OVCAR-3 [2]) [µM],Potency (SK-OV-3 [3]) [µM],Efficacy (Caov-3 cell line [4]) [%],Efficacy (SK-OV-3 [5]) [%],Potency (Caov-3 cell line [6]) [µM]
CCOC(=O)c1ccc(NC(=O)Nc2ccc3c(c2)C(C)(C)CC(C)(C)S3)cc1,160.4,3.9,4.1,63.7,71.8,7
Cc1cc2c(cc1/N=C(\S)Nc1ccc(S(N)(=O)=O)cc1)C(C)(C)CC(C)(C)S2,90,4.4,6.9,30.3,67.7,0.9
CCOC(=O)c1ccc(NC(=O)Nc2cc3c(cc2C)SC(C)(C)CC3(C)C)cc1,107,4.7,7.2,54.9,75.7,10.2
CC1(C)CC(C)(C)c2cc(N/C(S)=N/c3ccc(S(N)(=O)=O)cc3)ccc2S1,74.1,4.4,7.8,16.7,50.5,7
CCOC(=O)c1ccc(N/C(S)=N/c2ccc3c(c2)C(C)(C)CC(C)(C)S3)cc1,133.8,3.9,3.9,38.1,64.9,4.6
CCOC(=O)c1ccc(N/C(S)=N/c2cc3c(cc2C)SC(C)(C)CC3(C)C)cc1,114.4,4.4,4.4,37.4,85.4,4
Cc1cc([N+](=O)[O-])ccc1/N=C(\S)Nc1ccc2c(c1)C(C)(C)CC(C)(C)S2,149.5,3.7,3.9,52.1,78.4,7.4
CC1=C(/C=C/C(C)=C/C=C/C(C)=C/C(=O)Nc2ccc(O)cc2)C(C)(C)CCC1 [FENRETINIDE],100,6.9,8.2,100,100,3.7
CC1(C)CC(C)(C)c2cc(NC(=S)Nc3ccc([N+](=O)[O-])cc3)ccc2S1 [SHETA-2],155.2,1,0.2,89.2,69.1,3.7
